≈ marks a conversion by molar mass, not a printed value. Entries after “also recorded” stand apart in the source; their conditions may differ. *1 amine or outer side, *2 acyl side, *3 side chain or, on linkers, in order; H or OH if unused. Where a SMILES comes first, the peptide text is derived from it. [ ]: non-standard residue; d: D form. X1 = CN([C@H](C(=O)[*:2])[C@@H](O)C(N)=O)[*:1]; Pro(4S-Me) = C[C@@H]1CN[C@H](C(=O)O)C1; N(OH)Ala = C[C@H](NO)C(=O)O; Lac = C[C@H](O)C(=O)O; Dha = C=C(N)C(=O)O
Key:
[1] = Plasma protein binding by equilibrium dialysis, mouse plasma; assay type: in vitro ADME; details: for Plasma Protein Binding Mouse (%free): 2 μM, equilibrium dialysis 6 h, 37 °C
[2] = Plasma protein binding by equilibrium dialysis, human plasma; assay type: in vitro ADME; details: for Plasma Protein Binding Human (%free): 2 μM, equilibrium dialysis 6 h, 37 °C
CYP2D6 = CYP2D6 (Homo sapiens, UniProt P10635); test: P450 inhibition in human hepatic microsomes, CYP2D6; assay type: in vitro ADME; details: for Human P450 Inhibition 2D6 %Inh.: at 10 μM
CYP3A4 [3] = molecular target: T1, CYP3A4 (Homo sapiens, UniProt P08684); test: in vitro; details: microsomes
CYP2C9 = CYP2C9 (Homo sapiens, UniProt P11712); test: P450 inhibition in human hepatic microsomes, CYP2C9; assay type: in vitro ADME; details: for Human P450 Inhibition 2C9 %Inh.: at 10 μM
CYP1A2 = molecular target: T2, CYP1A2 (Homo sapiens, UniProt P05177); test: P450 inhibition in human hepatic microsomes, CYP1A2; assay type: in vitro ADME; details: for Human P450 Inhibition 1A2 %Inh.: at 10 μM
T2 sequence (P05177 1-516): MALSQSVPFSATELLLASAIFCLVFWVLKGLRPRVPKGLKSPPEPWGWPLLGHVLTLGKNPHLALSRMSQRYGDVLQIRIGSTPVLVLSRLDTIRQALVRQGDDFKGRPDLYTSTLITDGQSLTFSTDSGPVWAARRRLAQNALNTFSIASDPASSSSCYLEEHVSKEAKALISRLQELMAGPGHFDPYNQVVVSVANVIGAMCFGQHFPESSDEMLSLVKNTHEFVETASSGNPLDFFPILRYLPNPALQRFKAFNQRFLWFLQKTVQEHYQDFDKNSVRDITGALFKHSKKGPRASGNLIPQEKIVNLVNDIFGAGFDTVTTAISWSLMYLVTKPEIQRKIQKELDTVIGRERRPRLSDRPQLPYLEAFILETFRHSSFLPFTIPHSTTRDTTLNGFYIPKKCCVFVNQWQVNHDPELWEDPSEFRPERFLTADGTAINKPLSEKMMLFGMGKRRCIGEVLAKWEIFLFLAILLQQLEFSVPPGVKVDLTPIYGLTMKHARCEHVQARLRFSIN

α-tubulin = test: Immunoblot analysis of α-tubulin levels in SK-OV-3 cells; assay type: cell-based; details: 16 h
Procedure, shortened: (§1)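 SK-OV-3 cells seeded at 2 × 10⁵/well and attached 24 h. Medium replaced, then ±1 h preincubation with 10 µM MG-132 before test compound or 0.5 % DMSO for 16 h. Whole-cell lysates normalised by BCA, run on 4–12 % SDS-PAGE, blotted to PVDF and detected by chemiluminescence. Densitometry of a representative blot, normalised to GAPDH and to DMSO without MG-132.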

[4] = molecular target: T3, gatorbulin site of tubulin (Bos taurus, UniProt P81947+Q6B856); details: cited from earlier work
[5] = molecular target: T3, gatorbulin site of tubulin; test: Binding constants by MTC displacement; set-up: species or system calf; details: 10 μM tubulin plus 10 μM MTC, compound up to 100 μM
[6] = tested on: SK-OV-3 ovarian cancer cells; test: MTT viability assay, SK-OV-3; assay type: cell-based; details: for IC50: read-out: IC50 SK-OV-3, 48 h
[7] = molecular target: human efflux transporter MDR1/P-gp (MDCK cells) (Homo sapiens, UniProt P08183); test: MDCK-MDR1 permeability assay; details: for Permeability-MDCK-PgP Substrate?: P-gp substrate classification
CYP3A4 [8] = molecular target: T1, CYP3A4; test: P450 inhibition in human hepatic microsomes, CYP3A4; details: at 10 μM
[9] = tested on: SK-OV-3-MDR1-M6/6 cell line; details: cited from earlier work
β-tubulin = test: Immunoblot analysis of β-tubulin levels in SK-OV-3 cells; assay type: cell-based; details: 16 h
Procedure, shortened: as §1

[10] = Kinetic solubility in pH 7.4 phosphate buffered saline; assay type: physicochemical; details: 1% DMSO, 24 hours, top concentration 100 μM
PAMPA permeability = assay type: in vitro ADME; details: for Permeability-PAMPA Tested: 5 μM, pH 7.4, 5 hours; for Permeability-PAMPA Predicted level: predicted from PAMPA
[11] = tested on: HeLa cervical cancer cells; test: MTT viability assay, HeLa; assay type: cell-based; details: read-out: IC50 HeLa, 48 h
Procedure, shortened: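 HeLa cells grown in DMEM with 10 % FBS at 37 °C, 5 % CO₂. Seeded at 5000 cells/well, attached overnight, then exposed to a concentration series of test compound or 0.5 % DMSO. MTT read-out 48 h after treatment. IC50 by non-linear regression; mean ± SD, n = 3.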

human MDR1/P-gp = human MDR1/P-gp (Homo sapiens, UniProt P08183); test: MDCK-MDR1 permeability assay; details: dog, MDCK-MDR1, pH 7.4
[12] = Hepatic microsomal stability, mouse; assay type: in vitro ADME; details: liver microsomes, pH 7.4
[13] = Hepatic microsomal stability, human; assay type: in vitro ADME; details: liver microsomes, pH 7.4
[14] = human, liver microsomes, probe bufuralol, hydroxylation to 4'-hydroxybufuralol
[15] = human, liver microsomes, probe tolbutamide, hydroxylation to hydroxytolbutamide

NC(=O)N1c2ccccc2C=Cc2ccccc21 [Car, carbamazepine, reference compound]
fraction unbound at 6 h, 2 µM ([1]; mouse, plasma): 0.36
fraction unbound at 6 h, 2 µM ([2]; human, plasma): 0.25

Cc1nc2c([nH]1)c(=O)n(C)c(=O)n2Cc1ccco1 [Fur, furafylline]
inhibition at 40 µM (CYP2D6; [14]): < 10%
inhibition at 40 µM (CYP3A4 [3]): < 10%
inhibition at 40 µM (CYP2C9; [15]): < 10%
inhibition at 40 µM (CYP1A2; human, microsomes): 82%

C=C1NC(=O)[C@H](C)N(O)C(=O)[C@H]([C@@H](O)C(N)=O)N(C)C(=O)[C@H](C)OC(=O)[C@@H]2C[C@H](C)CN2C1=O [GB1, Gatorbulin-1] (cyclo([Dha][Pro(4S-Me)][Lac][X1][N(OH)Ala]))
Plasma Protein Binding Mouse (%free) [1]: 80 %free
Human P450 Inhibition 2D6 %Inh. (CYP2D6): 11 %Inh.
reduction of α-tubulin levels (α-tubulin; 10 μM): 80%
effect on α- and β-tubulin levels (α-tubulin; without MG132): induced a reduction of both α- and β-tubulin levels
binding affinity reported previously [4]: 1.01e+06 M⁻¹
Kb (binding affinity, MTC) ([5]; listed as GB1 (1a)): 2.2 ± 0.7 × 10^6 M^−1
concentration at which active ([6]; SK-OV-3 and HeLa cells, 48 h): submicromolar
IC50 [6]: 216 nM
Human P450 Inhibition 2C9 %Inh. (CYP2C9): < 10 %Inh.
Permeability-MDCK-PgP Mean Papp A to B ([7]; 2 μM, 90 minutes): 1.8 10^−6 cm/s
Permeability-MDCK-PgP Mean Papp B to A ([7]; 2 μM, 90 minutes): 1.6 10^−6 cm/s
Permeability-MDCK-PgP Substrate? [7]: not a P-gp substrate or is a poor P-gp substrate; also recorded: poor or non-
Human P450 Inhibition 3A4 %Inh. (CYP3A4 [8]): < 10 %Inh.
effectiveness in P-gp overexpressing cells versus parental line [9]: less effective
Human P450 Inhibition 1A2 %Inh. (CYP1A2): 13 %Inh.
depletion of β-tubulin (β-tubulin; 3.2 μM): 80%
preference for β-tubulin over α-tubulin depletion (β-tubulin): ~ 3 fold
Solubility Kinetic [10]: > 100 µM
Plasma Protein Binding Human (%free) [2]: 76 %free
Permeability-PAMPA Tested (PAMPA permeability): 4.5 10^−6 cm/s
Permeability-PAMPA Predicted level (PAMPA permeability): high
IC50 [11]: 590 nM

CC(=O)N1CCN(c2ccc(OCC3COC(Cn4ccnc4)(c4ccc(Cl)cc4Cl)O3)cc2)CC1 (centres unmarked) [Ket, ketoconazole]
inhibition at 1 µM (CYP2C9; [15]): 39%
inhibition at 1 µM (CYP1A2; human, liver microsomes): 13%

CC(C)(C)NCC(O)COc1cccc2c1CC(O)C(O)C2 (centres unmarked) [Nad, nadolol]
Permeability-MDCK-PgP Substrate? [7]: poor or non-
Papp A→B at 90 min, 2 µM (human MDR1/P-gp): 1.9 ×10⁻⁶ cm/s
Papp B→A at 90 min, 2 µM (human MDR1/P-gp): 1.5 ×10⁻⁶ cm/s
efflux ratio at 90 min, 2 µM (human MDR1/P-gp): 0.8

CC(=O)O[C@H]1C(=O)[C@@]2(C)[C@H]([C@H](OC(=O)c3ccccc3)[C@]3(O)C[C@H](OC(=O)[C@H](O)[C@@H](NC(=O)c4ccccc4)c4ccccc4)C(C)=C1C3(C)C)[C@]1(OC(C)=O)CO[C@@H]1C[C@@H]2O [Pac, paclitaxel, reference compound]
Solubility Kinetic [10]: 1.3 µM (≈ 1.11 µg/mL)

CC(C)NCC(O)COc1cccc2ccccc12 (centres unmarked) [Pro, propranolol, reference compound]
Papp at 5 h, 5 µM (PAMPA permeability; PAMPA, pH 7.4): 5.7 ×10⁻⁶ cm/s
Permeability-PAMPA Predicted level (PAMPA permeability): high

C=C[C@H]1C[N@@]2CC[C@H]1C[C@@H]2[C@@H](O)c1ccnc2ccc(OC)cc12 [Qui, quinidine]
inhibition at 10 µM (CYP2C9; [15]): < 10%
Papp A→B at 90 min, 2 µM (human MDR1/P-gp): 1.6 ×10⁻⁶ cm/s
Papp B→A at 90 min, 2 µM (human MDR1/P-gp): 11.1 ×10⁻⁶ cm/s
inhibition at 10 µM (CYP1A2; human, liver microsomes): < 10%

CNC(=C[N+](=O)[O-])NCCSCc1ccc(CN(C)C)o1 [Ran, ranitidine, reference compound]
Permeability-PAMPA Predicted level (PAMPA permeability): low

Nc1ccc(S(=O)(=O)Nc2ccnn2-c2ccccc2)cc1 [Sul, sulfaphenazole, reference compound]
inhibition at 10 µM (CYP2D6; [14]): < 10%
inhibition at 10 µM (CYP1A2; human, liver microsomes): < 10%

CCN(CC)CCNC(=O)c1c(C)[nH]c(/C=C2\C(=O)Nc3ccc(F)cc32)c1C [Sun, sunitinib]
half-life at 1 µM [12]: 13.5 min
half-life at 1 µM [13]: 34.5 min

COc1cc([C@@H]2c3cc4c(cc3[C@H](O)[C@H]3COC(=O)[C@H]23)OCO4)cc(OC)c1OC [podophyllotoxin, reference compound]
Kb (binding affinity, MTC) [5]: 1.5e+07 M⁻¹

gatorbulin-2 [GB2]
Plasma Protein Binding Mouse (%free) [1]: 88 %free
Human P450 Inhibition 2D6 %Inh. (CYP2D6): < 10 %Inh.
MTC displacement [5]: no MTC displacement
IC50 [6]: > 100000 nM
Human P450 Inhibition 2C9 %Inh. (CYP2C9): 18 %Inh.
Human P450 Inhibition 3A4 %Inh. (CYP3A4 [8]): < 10 %Inh.
Human P450 Inhibition 1A2 %Inh. (CYP1A2): < 10 %Inh.
Solubility Kinetic [10]: > 100 µM
Plasma Protein Binding Human (%free) [2]: 60 %free
Permeability-PAMPA Tested (PAMPA permeability): 8.2 10^−6 cm/s
Permeability-PAMPA Predicted level (PAMPA permeability): high
IC50 [11]: > 100000 nM
